Only some compounds are listed: those with a hit (about 0.77% of all), similar ones and a draw of the others.
Efa HMGR inh = blocks class II HMG-CoA reductase of Enterococcus faecalis; purified E. faecalis HMGR, NADPH absorbance 340 nm kinetic; inhibition, % at 10 µM; hit rate 0.41% among 190,000;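 active = inhibition above a set limit, the median over all tested compounds plus 3 SD, cut at about 9.5% in these data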;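 also: enzyme runs in reverse so mevalonate oxidation gives rising NADPH absorbance; 0% = complete reaction with DMSO and 100% = background rate lacking mevalonate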
ABCB1 inh = human ABCB1 inhibition, ABCG2 as counter-screen; P08183; CCRF-Adr cells, JC-1 efflux, flow cytometry; inhibition, % at 6.6 µM; hit rate 0.067% among 190,000; in the data active = inhibition above about 40%;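 also: 0% = vehicle and 100% = reference inhibitor; higher value means more JC-1 retained so stronger ABCB1 efflux block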
ABCG2 inh = inhibitors of human ABCG2 transporter, ABCB1 counter-screen. Q9UNQ0. IgMXP3 cells, JC-1 efflux, flow cytometry. inhibition, % at 6.6 µM. hit rate 0.1% among 190,000. AID 1325;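 active = inhibition above 80%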;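 also: 0% = DMSO and 100% = nicardipine control wells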
Target sequence (Q9UNQ0 whole entry, looked up): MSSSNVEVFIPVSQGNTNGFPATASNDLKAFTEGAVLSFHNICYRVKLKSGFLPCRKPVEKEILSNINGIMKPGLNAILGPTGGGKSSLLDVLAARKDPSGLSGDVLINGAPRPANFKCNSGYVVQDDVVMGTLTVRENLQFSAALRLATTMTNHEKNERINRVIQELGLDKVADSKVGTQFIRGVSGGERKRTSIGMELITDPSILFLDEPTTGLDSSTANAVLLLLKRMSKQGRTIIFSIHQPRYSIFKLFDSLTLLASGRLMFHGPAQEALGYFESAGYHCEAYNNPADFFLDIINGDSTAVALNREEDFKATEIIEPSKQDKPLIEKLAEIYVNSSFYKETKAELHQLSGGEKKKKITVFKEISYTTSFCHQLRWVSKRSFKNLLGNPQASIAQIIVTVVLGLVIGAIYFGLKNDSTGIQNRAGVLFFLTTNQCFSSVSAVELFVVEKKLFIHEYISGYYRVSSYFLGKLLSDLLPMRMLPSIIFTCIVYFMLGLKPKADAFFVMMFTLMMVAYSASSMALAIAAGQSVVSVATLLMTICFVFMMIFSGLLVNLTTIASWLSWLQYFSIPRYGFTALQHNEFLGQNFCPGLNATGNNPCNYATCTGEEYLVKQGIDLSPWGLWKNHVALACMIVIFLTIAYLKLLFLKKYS
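Times: 10 min at 25 °C | Test system: Two drug-resistant human cell lines, ABCG2 and ABCB1 | Quantity: 3 million cells/mL final, two lines in 1:1 ratio | Signal: Flow cytometry, 530 nm JC-1 signal | Dosing: Compound at 6.6 µM | Controls: Nicardipine and DMSO wells | Reagent: JC-1 as fluorescent efflux pump substrate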
Furin inh = human furin inhibition; inhibition, % at 20 µM or 30 µM; purified furin, fluorogenic substrate cleavage; hit rate 0.061% among 220,000; in the data active = inhibition above about 25%
PERK inh = inhibitors of human PERK kinase; Q9NZJ5; CHO PERK-DD fusion, SEAP luminescence translation reporter; inhibition, % at 5.6 µM; AID 1416; hit rate 0.17% among 220,000;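 active = inhibition above the mean inhibition of all tested compounds plus 3 SD, set separately per screening campaign, cut at about 2.9% in these data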;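 also: PERK kinase domain activated by AP20187 dimerizer at 100 nM; 0% = DMSO with dimerizer and 100% = rapamycin at 8.4 µM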
Rad51 HR inh = Rad51 (human) homologous recombination inhibition; inhibition, % at 10 µM; hRad51 DNA strand exchange, fluorescence dequenching; hit rate 0.085% among 200,000; AID 1385; Q06609;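 active = inhibition above 40% at the single screening dose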;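 also: 0% = DMSO control wells and 100% = blanks with heterologous ssDNA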
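Assay system: Human Rad51 nucleoprotein filaments preassembled on unlabelled ssDNA | Reagent: Donor/quencher-labelled 47-bp dsDNA substrate | Doses: One concentration, 10 µM final | Times: 37 °C 15-min filament assembly, 30-min compound preincubation, 15-min exchange | Technique: Fluorescein emission 520 nm, excitation 485 nm | Benchmarks: Plate control and blank wells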
ABCB1 single pt = confirmation of human ABCB1 transporter inhibitors, ABCG2 counter-screen; shares compounds with ABCG2 inh; inhibition, % at 6.6 µM; AID 1451; hit rate 7% among 270; CCRF-Adr cells, JC-1 efflux, flow cytometry;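 active = inhibition of pump activity above 50%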;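 also: 0% = DMSO and 100% = nicardipine full pump inhibition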
ABCG2 single pt = inhibits human ABCG2 efflux, confirmed at single point | shares compounds with ABCG2 inh | IgMXP3 cells, JC-1 efflux, flow cytometry | inhibition, % at 6.6 µM | hit rate 6% among 270 | AID 1453;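 active = inhibition above 50%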;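 also: 0% = DMSO wells and 100% = nicardipine pump inhibitor wells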
IgMXP3 autofluor = counter-screen for ABCG2 inhibitors: compound fluorescence in IgMXP3 cells; shares compounds with ABCG2 inh; hit rate 30% among 270; compound autofluorescence 488/530 nm, flow; active compounds read high; fluorescence at 6.6 µM;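 active = fluorescence in ABCG2-expressing cells above the plate's control-well mean plus 3 SD, cut at about 15 in these data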;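 also: median cell fluorescence with compound minus that of DMSO-treated control cells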
CCRF-Adr fluor = CCRF-Adr autofluorescence flag for ABCB1 confirmation | AID 1483 | CCRF-Adr cells, compound autofluorescence 488/530 nm, flow cytometry; active compounds read high | shares compounds with ABCG2 inh | hit rate 30% among 270 | fluorescence at 6.6 µM;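 active = fluorescence beyond the plate control mean plus 3 SD, with a fluorescence-to-maximum score over 2, cut at about 25 in these data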
Active calls of the source: *; i = inactive; x = not tested or not shown; + = active, no number.

SMILES | Efa HMGR inh | ABCB1 inh | ABCG2 inh | Furin inh | PERK inh | Rad51 HR inh | ABCB1 single pt | ABCG2 single pt | IgMXP3 autofluor | CCRF-Adr fluor
CCOC(=O)N1CCN(C(=O)CS(=O)(=O)c2cn(Cc3cccc(F)c3)c3ccccc23)CC1 | 0.5 | 0.8 | 1.1 | -17.0 | 0.7 | 0.0 | x | x | x | x
O=C(CCCCCn1c(=S)[nH]c2ccc(Br)cc2c1=O)NCC1CCCO1 (stereo not given) | -3.0 | 2.7 | 81.1* | -20.7 | 0.2 | -8.1 | 7.9 | 34.0 | 15.1* | 71.6*
COCCN(C(=O)c1ccccc1OC1CCN(S(C)(=O)=O)CC1)C(C)C | 0.3 | 0.2 | 0.0 | -18.5 | -1.1 | x | x | x | x | x
COC(=O)c1cc(NC(=O)c2ccccc2)c(=O)oc1/C=C/Nc1ccc(Oc2ccccc2)cc1 | -1.6 | 126.9* | 116.4* | -4.8 | 1.3 | i | 91.4* | -34.0 | 207* | 339*
CCCCN1CCc2[nH]c(=S)[nH]c(=O)c2C1 | -6.0 | 0.1 | 4.1 | -16.8 | 0.9 | -1.2 | x | x | x | x
COc1c(O)ccc(C2NC(=O)NC(C)=C2C(=O)Nc2ccccc2C)c1[N+](=O)[O-] (stereo not given) | 0.1 | 0.4 | 2.5 | -17.9 | 0.0 | 5.0 | x | x | x | x
COc1cc(CC(=O)OCC(=O)Nc2cc([N+](=O)[O-])ccc2Cl)cc(OC)c1OC | -5.6 | 3.2 | 81.0* | -8.2 | 0.7 | 0.4 | 2.8 | 41.4 | 21.1* | -1.59
COC(=O)c1c(NC(=O)CN2CCC(C(N)=O)CC2)c2c(C)cccc2n1C | 2.1 | 0.3 | 0.3 | -21.3 | 0.7 | 3.2 | x | x | x | x
CCCCOC(=O)Nc1ccc(C(=O)OCCC)cc1 | 3.0 | 1.4 | 72.8 | -10.6 | 0.0 | 2.8 | -0.2 | 28.9 | 5.16 | 18.9
CC(NC(=O)COC(=O)Cc1ccsc1)C1CC2CCC1C2 (stereo not given) | -3.9 | 35.0 | 132.0* | -7.0 | 0.6 | 3.6 | 6.9 | 4.2 | -2.14 | -4.74
Cc1cccc(CCNC(=O)CCc2nnc(CCc3ccccc3)o2)n1 | -4.4 | 0.0 | 0.0 | -27.2 | 1.3 | -16.6 | x | x | x | x
Cc1c(C(=O)Nc2ccc(Cl)cc2)c2ccccn2c1CCc1ccncc1 | -3.4 | 6.4 | 7.8 | -17.6 | 0.7 | -11.7 | x | x | x | x
CCN(CC)c1ccc(/C=C2/C(=O)c3ccc(C(=O)O)cc3C2=O)cc1 | -0.7 | 140.3* | + | -7.9 | 0.2 | i | -46.1 | -162.4 | 251* | 169*
Cc1oc2c(C)c3oc(=O)c4c(c3cc2c1C)CCCC4 | -4.0 | 2.1 | 75.2 | -14.8 | 0.5 | 0.5 | 8.3 | 18.0 | 11.6 | 15.4
O=C(CCn1nnc2ccccc21)N1CCC(O)(c2cccc(F)c2)CC1 | -2.3 | 0.4 | -2.9 | -17.6 | -0.2 | 1.7 | x | x | x | x
O=C1S/C(=C/c2ccc(N3CCOCC3)o2)C(=O)N1Cc1c(F)cccc1Cl | -0.3 | 4.7 | 135.9* | -18.6 | 0.0 | -363.5 | -11.6 | 2.9 | 248* | 49.4*
Cc1cc(C)cc(C(=O)NCC(=O)OCC(=O)Nc2cccnc2Cl)c1 | 4.4 | -0.2 | -1.4 | -28.0 | 1.0 | 3.2 | x | x | x | x
COc1ccc(CCNc2cc(N3CCN(C(=O)c4ccc(C)cc4)CC3)ccc2[N+](=O)[O-])cc1OC | -0.9 | 36.6 | 22.4 | -6.7 | 0.1 | 13.7 | 26.2 | 33.7 | -1.99 | -0.84
COc1ccc([N+](=O)[O-])cc1NC(=O)C(C)Sc1ccc(C)cc1 (stereo not given) | 0.9 | 1.7 | 81.7* | -1.3 | 0.2 | -1.4 | 5.4 | 34.6 | 3.61 | 3.81
CC(=O)c1cc(CN2CCN(C3CCCCC3)C(CCO)C2)cs1 (stereo not given) | -5.7 | 0.7 | 0.4 | -1.6 | -0.5 | -11.4 | x | x | x | x
COc1ccc(CCNCC2C(Oc3ccc(Cl)cc3)C(=O)N2c2ccccc2C)cc1OC (stereo not given) | -8.2 | 53.1* | 18.6 | -13.5 | -0.5 | x | 30.8 | 36.6 | 5.11 | 5.81
Cc1c(C(=O)Nc2cccc(Cl)c2)c2ccccn2c1CCc1ccncc1 | 2.2 | 66.2* | 98.7* | -8.0 | -0.3 | -15.3 | 55.8* | 42.0 | -1.54 | -3.74
S=c1[nH]nc(-c2ccc3ccccc3n2)n1-c1ccc2ncccc2c1 | -3.4 | 0.4 | 63.5 | -1.6 | 0.0 | -8.8 | 6.2 | 10.7 | 31.6* | 20.2
C/C(=N\NC(=O)COc1cc(C)cc(C)c1)c1ccc(N2CCOCC2)cc1 | 3.4 | 0.4 | 91.7* | -11.4 | 0.3 | -0.2 | 0.8 | 41.8 | -2.19 | -4.59
CC1(C)CC(=O)c2sc(NS(=O)(=O)c3ccc(F)cc3)nc2C1 | -3.8 | 1.0 | 7.8 | -3.6 | -0.8 | -14.2 | x | x | x | x
SMILES | Efa HMGR inh | ABCB1 inh | ABCG2 inh | Furin inh | PERK inh | Rad51 HR inh | ABCB1 single pt | ABCG2 single pt | IgMXP3 autofluor | CCRF-Adr fluor
Cc1ccc(N=CC2=C(O)CC(C)(C)CC2=O)nc1 | 0.8 | 0.9 | 0.7 | 17.5 | -1.5 | -7.4 | x | x | x | x
Cn1c(CCCOc2ccc(Cl)cc2Cl)nnc1SCC(=O)Nc1cccc(F)c1 | -2.1 | 3.1 | 111.0* | -12.3 | 0.3 | 2.2 | 4.3 | 15.6 | -1.74 | -1.19
COc1ccc(CN2CCn3nc(C(=O)NC(C)C)cc3C2=O)cc1 | -1.8 | 41.4* | 0.0 | -19.0 | 0.8 | 24.0 | -1.5 | 4.3 | 3.41 | 0.71
CC1(C)CC(=O)C(C=Nc2ccc(O)cc2)=C(O)C1 | 0.9 | 2.2 | 9.4 | 15.6 | 0.2 | -100.5 | x | x | x | x
CCOC(=O)c1c(NC(=O)CN2CCOCC2)sc(C(=O)NC)c1C | -0.4 | 0.6 | 4.0 | 0.2 | -0.7 | -1.5 | x | x | x | x
COc1ccc(N2C(=O)c3ccccc3NC2(C)C)cc1 | 0.1 | 0.3 | 5.3 | -37.3 | 1.2 | -20.6 | x | x | x | x
COc1cccc(/C=N/NC(=O)c2ccccc2N(Cc2ccccc2)S(=O)(=O)c2ccccc2)c1OC | -6.6 | 17.2 | 16.4 | -10.3 | 0.6 | x | x | x | x | x
Cc1cc(/C=C(\C#N)C(=O)O)c(C)n1CC(C)C | -13.1 | + | + | -0.2 | 1.5 | 5.0 | -2.0 | -5.3 | 39.8* | 4.41
O=C(NN=C1CCCCCC1)c1cccnc1 | -2.4 | -0.1 | -0.8 | -24.4 | 0.2 | 10.2 | x | x | x | x
CCc1ccc(NC(=O)CSc2nc3ccccc3c(=O)n2CCCC(=O)N2CCCC2)cc1 | -1.2 | 71.3* | 69.7 | -21.0 | -0.5 | 2.3 | 24.3 | 43.7 | -3.44 | -5.59
